From ChEMBL document CHEMBL2331148, “Design and synthesis of imidazole and triazole derivatives as Lp-PLA₂ inhibitors and the unexpected discovery of highly potent quaternary ammonium salts” (Bioorg Med Chem Lett, 2013)
The source made the active and inactive calls. The calls are words filed in the database; no cut-off is given here.

Columns and labels:
Oryctolagus cuniculus [1] = organism: Oryctolagus cuniculus; assay: Inhibition of rabbit plasma Lp-PLA2 at 100 nM by liquid scintillation counting; assay type: cell-free
In short: (§1)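 Plasma used as the enzyme source. Compounds were added from DMSO solution to buffer of 50 mmol/L HEPES (pH 7.4) and 150 mmol/L NaCl. Preincubated 5 min at 37 °C, then [3H]PAF (1uCi) was added and incubated 10 min at 37 °C. Lipids were extracted with CHCl3/MeOH (2:1) and centrifuged at 12000g, 4 °C, 15 min. Supernatant radioactivity was counted. Result is % inhibition at the tested concentration.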

Oryctolagus cuniculus [2] = organism: Oryctolagus cuniculus; assay: Inhibition of rabbit plasma Lp-PLA2 at 10 nM by liquid scintillation counting; assay type: cell-free; in short: as §1
Homo sapiens [3] = organism: Homo sapiens; assay: Inhibition of human plasma Lp-PLA2 at 1 nM by liquid scintillation counting; assay type: cell-free; in short: as §1
Homo sapiens [4] = organism: Homo sapiens; assay: Inhibition of human plasma Lp-PLA2 at 10 nM by liquid scintillation counting; assay type: cell-free; in short: as §1
Oryctolagus cuniculus [5] = organism: Oryctolagus cuniculus; assay: Inhibition of rabbit plasma Lp-PLA2 at 1 microM by liquid scintillation counting; assay type: cell-free; in short: as §1
Oryctolagus cuniculus [6] = organism: Oryctolagus cuniculus; assay: Inhibition of rabbit plasma Lp-PLA2 at 10 microM by liquid scintillation counting; assay type: cell-free; in short: as §1
Mus musculus [7] = assay: Inhibition of plasma Lp-PLA2 in Apo-E mouse model at 50 mg/kg, ip measured after 24 hrs by in vivo inhibition assay; assay type: functional, organism-based; design: dose 50 mg/kg
Mus musculus [8] = assay: Inhibition of plasma Lp-PLA2 in Apo-E mouse model at 50 mg/kg, ip measured after 12 hrs by in vivo inhibition assay; assay type: functional, organism-based; design: dose 50 mg/kg

| Compound | inhibition (Oryctolagus cuniculus [1]) [%] | inhibition (Oryctolagus cuniculus [2]) [%] | inhibition (Homo sapiens [3]) [%] | inhibition (Homo sapiens [4]) [%] | inhibition (Oryctolagus cuniculus [5]) [%] | inhibition (Oryctolagus cuniculus [6]) [%] | inhibition (Mus musculus [7]) | inhibition (Mus musculus [8]) |
| --- | --- | --- | --- | --- | --- | --- | --- | --- |
| CN(C)Cc1cnc(Cn2c(SCc3ccc(F)cc3)nc(=O)c3c2CCC3)n1Cc1ccc(-c2ccc(C(F)(F)F)cc2)cc1 | 87 | 13 | 54 | 75 | – | – | – | – |
| CN(C)C1CCN(Cc2nnc(Cn3c(SCc4ccc(F)cc4)nc(=O)c4c3CCC4)n2Cc2ccc(-c3ccc(C(F)(F)F)cc3)cc2)CC1 | 82 | 11 | 57 | 71 | – | – | – | – |
| O=c1nc(SCc2ccc(F)cc2)n(Cc2nccn2Cc2ccc(-c3ccc(C(F)(F)F)cc3)cc2)c2c1CCC2 | 17 | – | – | – | 80 | – | – | – |
| Cc1nnc(Cn2c(SCc3ccc(F)cc3)nc(=O)c3c2CCC3)n1Cc1ccc(-c2ccc(C(F)(F)F)cc2)cc1 | 79 | 10 | 11 | 73 | – | – | – | – |
| CC(C)c1nnc(Cn2c(SCc3ccc(F)cc3)nc(=O)c3c2CCC3)n1Cc1ccc(-c2ccc(C(F)(F)F)cc2)cc1 | 91 | 34 | 71 | 92 | – | – | – | – |
| CC(C)N(C)Cc1nnc(Cn2c(SCc3ccc(F)cc3)nc(=O)c3c2CCC3)n1Cc1ccc(-c2ccc(C(F)(F)F)cc2)cc1 | 85 | 13 | 35 | 77 | – | – | – | – |
| CCCCCCCCCCc1cnc(Cn2c(SCc3ccc(F)cc3)nc(=O)c3c2CCC3)n1CCN(CC)CC | – | – | – | – | – | 6 | – | – |
| CCN1CCN(Cc2nnc(Cn3c(SCc4ccc(F)cc4)nc(=O)c4c3CCC4)n2Cc2ccc(-c3ccc(C(F)(F)F)cc3)cc2)CC1 | 90 | 20 | 64 | 82 | – | – | – | – |
| C[C@@H]1CN(Cc2nnc(Cn3c(SCc4ccc(F)cc4)nc(=O)c4c3CCC4)n2Cc2ccc(-c3ccc(C(F)(F)F)cc3)cc2)C[C@H](C)O1 | 76 | 16 | 23 | 69 | – | – | – | – |
| CCn1c(Cc2ccc(-c3ccc(C(F)(F)F)cc3)cc2)nnc1Cn1c(SCc2ccc(F)cc2)nc(=O)c2c1CCC2 | – | – | – | – | – | 40 | – | – |
| C[N+](C)(Cc1ccc(F)cc1)Cc1cnc(Cn2c(SCc3ccc(F)cc3)nc(=O)c3c2CCC3)n1Cc1ccc(-c2ccc(C(F)(F)F)cc2)cc1 | 99 | 97 | 85 | 97 | – | – | – | – |
| O=c1nc(SCc2ccc(F)cc2)n(Cc2nccn2Cc2ccc(-c3ccccc3)cc2)c2c1CCC2 | – | – | – | – | – | 3 | – | – |
| COC(=O)C(C)(C)N1CCN(Cc2nnc(Cn3c(SCc4ccc(F)cc4)nc(=O)c4c3CCC4)n2Cc2ccc(-c3ccc(C(F)(F)F)cc3)cc2)CC1 | 67 | 15 | 45 | 51 | – | – | – | – |
| CN(Cc1ccc(F)cc1)Cc1nnc(Cn2c(SCc3ccc(F)cc3)nc(=O)c3c2CCC3)n1Cc1ccc(-c2ccc(C(F)(F)F)cc2)cc1 | 90 | 10 | 71 | 93 | – | – | – | – |
| CCCCCCCCCCc1nnc(Cn2c(SCc3ccc(F)cc3)nc(=O)c3c2CCC3)n1CC | – | – | – | – | – | 27 | – | – |
| CCN(CC)Cc1cnc(Cn2c(SCc3ccc(F)cc3)nc(=O)c3c2CCC3)n1Cc1ccc(-c2ccc(C(F)(F)F)cc2)cc1 | 88 | 10 | 52 | 75 | – | – | – | – |
| CC(=O)NCc1nnc(Cn2c(SCc3ccc(F)cc3)nc(=O)c3c2CCC3)n1Cc1ccc(-c2ccc(C(F)(F)F)cc2)cc1 | 67 | 8 | 44 | 67 | – | – | – | – |
| CCS(=O)(=O)NCc1nnc(Cn2c(SCc3ccc(F)cc3)nc(=O)c3c2CCC3)n1Cc1ccc(-c2ccc(C(F)(F)F)cc2)cc1 | 75 | 7 | 49 | 68 | – | – | – | – |
| O=c1nc(SCc2ccc(F)cc2)n(Cc2ncc(CN3CCCC3)n2Cc2ccc(-c3ccc(C(F)(F)F)cc3)cc2)c2c1CCC2 | 79 | 10 | 21 | 67 | – | – | – | – |

| Compound | inhibition (Oryctolagus cuniculus [1]) [%] | inhibition (Oryctolagus cuniculus [2]) [%] | inhibition (Homo sapiens [3]) [%] | inhibition (Homo sapiens [4]) [%] | inhibition (Oryctolagus cuniculus [5]) [%] | inhibition (Oryctolagus cuniculus [6]) [%] | inhibition (Mus musculus [7]) | inhibition (Mus musculus [8]) |
| --- | --- | --- | --- | --- | --- | --- | --- | --- |
| CCN(CC)Cc1nnc(Cn2c(SCc3ccc(F)cc3)nc(=O)c3c2CCC3)n1Cc1ccc(-c2ccc(C(F)(F)F)cc2)cc1 | 85 | 21 | 60 | 78 | – | – | – | – |
| CCCc1nnc(Cn2c(SCc3ccc(F)cc3)nc(=O)c3c2CCC3)n1Cc1ccc(-c2ccc(C(F)(F)F)cc2)cc1 | 88 | 25 | 65 | 88 | – | – | – | – |
| CCn1c(Cn2c(SCc3ccc(F)cc3)nc(=O)c3c2CCC3)nnc1-c1ccc(-c2ccc(C(F)(F)F)cc2)cc1 | – | – | – | – | 21 | 34 | – | – |
| CC(O)c1nnc(Cn2c(SCc3ccc(F)cc3)nc(=O)c3c2CCC3)n1Cc1ccc(-c2ccc(C(F)(F)F)cc2)cc1 (configuration not stated) | 90 | 29 | 68 | 89 | – | – | – | – |
| O=c1nc(SCc2ccc(F)cc2)n(Cc2nccn2Cc2ccc(-c3ccc(Cl)cc3)cc2)c2c1CCC2 | – | – | – | – | 2 | 50 | – | – |
| C[N+](C)(Cc1ccc(F)cc1)Cc1nnc(Cn2c(SCc3ccc(F)cc3)nc(=O)c3c2CCC3)n1Cc1ccc(-c2ccc(C(F)(F)F)cc2)cc1 | 97 | 91 | 95 | 99 | – | – | Active | – |
| O=c1nc(SCc2ccc(F)cc2)n(Cc2nncn2Cc2ccc(-c3ccc(C(F)(F)F)cc3)cc2)c2c1CCC2 | 67 | – | – | – | 95 | – | – | – |
| O=c1nc(SCc2ccc(F)cc2)n(Cc2nnc(C3CC3)n2Cc2ccc(-c3ccc(C(F)(F)F)cc3)cc2)c2c1CCC2 | 87 | 34 | 68 | 93 | – | – | – | – |
| CN(Cc1nnc(Cn2c(SCc3ccc(F)cc3)nc(=O)c3c2CCC3)n1Cc1ccc(-c2ccc(C(F)(F)F)cc2)cc1)C1CC1 | 86 | 16 | 38 | 77 | – | – | – | – |
| CCN(CC)CCN(Cc1ccc(-c2ccc(C(F)(F)F)cc2)cc1)C(=O)Cn1c(SCc2ccc(F)cc2)nc(=O)c2c1CCC2 | 99 | 82 | 80 | 95 | – | – | – | Active |
| O=c1nc(SCc2ccc(F)cc2)n(Cc2ncc(C[N+]3(Cc4ccc(F)cc4)CCCC3)n2Cc2ccc(-c3ccc(C(F)(F)F)cc3)cc2)c2c1CCC2 | – | 88 | 79 | 97 | – | – | – | – |
| C[N+](C)(C)Cc1nnc(Cn2c(SCc3ccc(F)cc3)nc(=O)c3c2CCC3)n1Cc1ccc(-c2ccc(C(F)(F)F)cc2)cc1 | 93 | 91 | 77 | 97 | – | – | – | – |
| CN(C)Cc1nnc(Cn2c(SCc3ccc(F)cc3)nc(=O)c3c2CCC3)n1Cc1ccc(-c2ccc(C(F)(F)F)cc2)cc1 | 88 | 21 | 62 | 85 | – | – | – | – |
| O=c1nc(SCc2ccc(F)cc2)n(Cc2nnc(CO)n2Cc2ccc(-c3ccc(C(F)(F)F)cc3)cc2)c2c1CCC2 | 73 | 23 | 58 | 65 | – | – | – | – |
| O=c1nc(SCc2ccc(F)cc2)n(Cc2ncc(CN3CCCCC3)n2Cc2ccc(-c3ccc(C(F)(F)F)cc3)cc2)c2c1CCC2 | 86 | 11 | 58 | 69 | – | – | – | – |
| CCCCCCCCCCCCn1ccnc1Cn1c(SCc2ccc(F)cc2)nc(=O)c2c1CCC2 | – | – | – | – | 42 | 88 | – | – |
| Cc1ccc(-c2ccc(Cn3ccnc3Cn3c(SCc4ccc(F)cc4)nc(=O)c4c3CCC4)cc2)cc1 | – | – | – | – | – | 28 | – | – |
| CCN(CC)CCn1c(-c2ccc(-c3ccc(C(F)(F)F)cc3)cc2)cnc1Cn1c(SCc2ccc(F)cc2)nc(=O)c2c1CCC2 | – | – | – | – | 16 | 20 | – | – |
